Source: ChEMBL document CHEMBL5352501, “Catalytic Degraders Effectively Address Kinase Site Mutations in EML4-ALK Oncogenic Fusions” (J Med Chem, 2023)
Values after ≈ are worked out from the molar mass of the structure shown. One block for each molecule: values may come before it. Active and inactive are the calls of the source. The calls are words filed in the database; no cut-off is given here.

Experiments:
[1] = test system: Protein cereblon/ALK tyrosine kinase receptor/Echinoderm microtubule-associated protein-like 4 (Homo sapiens), Q9UM73+Q9HC35+Q96SW2 [UNDEFINED MUTATION]; test: PROTAC activity at human CRBN/HiBit-tagged EML4-ALK variant 3b G1202R mutant expressed in mouse BaF3 cells assessed as induction of EML4-ALK variant 3b fusion protein degradation at 2 uM incubated for 4 hrs by Nano-Glo HiBiT assay relative to control; type: cell-based
How it was run: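 Ba/F3 cells stably expressing humanized CRBN and HiBiT-tagged EML4-ALK v3 (WT or mutant) were treated for 4 h. Remaining fusion protein was quantified by HiBiT bioluminescence relative to control.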

[2] = biological target: ALK tyrosine kinase receptor (Homo sapiens, UniProt Q9UM73); test: Inhibition of N-terminal flag-tagged NanoLuc fused ALK kinase domain (1072 to 1410 residues) (unknown origin) expressed in mouse BaF3 cells assessed as reduction in BRET signal incubated for 2 hrs in presence of CPD-1571 tracer by NanoBRET assay; type: cell-based
[3] = biological target: Protein cereblon/ALK tyrosine kinase receptor/Echinoderm microtubule-associated protein-like 4 (Homo sapiens, UniProt Q9UM73+Q9HC35+Q96SW2); test: PROTAC activity at human CRBN/HiBit-tagged wild type human EML4-ALK variant 3b expressed in mouse BaF3 cells assessed as induction of EML4-ALK variant 3b fusion protein degradation incubated for 4 hrs by Nano-Glo HiBiT assay; type: cell-based
Erythrocyte [4] = test: Hemolytic activity in human RBC assessed as hemolysis incubated for 45 mins by absorbance based microplate reader analysis; type: toxicity, cell-based; settings: 0.75 h
[5] = Microsomal stability in human liver microsomes assessed as intrinsic clearance at 1 uM and measured upto 60 mins in presence of NADPH by LC-MS/MSC analysis; type: ADME, Microsome; settings: read-out: CLH
[6] = Oral bioavailability in C57BL/J6 mouse at 10 mg/kg and measured upto 24 hrs by LC-MS/MS analysis; type: ADME, organism-based; settings: in vivo
How it was run: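 Mouse PK was run with both oral and intravenous dosing, with 10 mg/kg as the study dose. Oral bioavailability was derived from comparing the two routes.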

[7] = Solubility of the compound in FeSSIF at pH 5.0 incubated for 24 hrs under shaking condition by UPLC-UV/HPLC-UV analysis; type: physicochemical
Erythrocyte [8] = test: Hemolytic activity in mouse RBC assessed as hemolysis incubated for 45 mins by absorbance based microplate reader analysis; type: toxicity, cell-based; settings: 0.75 h
BaF3 [9] = test: Antiproliferative activity against mouse Ba/F3 cells stably expressing HiBiT-tagged wild type EML4-ALK variant 3 assessed as cell growth inhibition incubated for 72 hrs by CellTiter-Glo assay; type: functional
How it was run: (§1)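 Ba/F3 cells stably expressing HiBiT-tagged EML4-ALK v3 (wild type or the named kinase-site mutant) were treated with compound for 72 h. Growth inhibition was reported as log GI50.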

BaF3 [10] = test: Antiproliferative activity against mouse Ba/F3 cells stably expressing HiBiT-tagged EML4-ALK variant 3 C1156Y mutant assessed as cell growth inhibition incubated for 72 hrs by CellTiter-Glo assay; type: functional; how it was run: as §1
BaF3 [11] = test: Antiproliferative activity against mouse Ba/F3 cells stably expressing HiBiT-tagged EML4-ALK variant 3 G1202R mutant assessed as cell growth inhibition incubated for 72 hrs by CellTiter-Glo assay; type: functional; how it was run: as §1
BaF3 [12] = type: functional; settings: Mus musculus, time 72 hrs, read-out: pGI50 (converted)
BaF3 [13] = type: functional; settings: Mus musculus, time 72 hrs
[14] = biological target: Protein cereblon/ALK tyrosine kinase receptor/Echinoderm microtubule-associated protein-like 4 (Homo sapiens, UniProt Q9UM73+Q9HC35+Q96SW2, G1202R); test: PROTAC activity at human CRBN/EML4-ALK variant 3b G1202R mutant expressed in mouse BaF3 cells assessed as induction of EML4-ALK fusion protein degradation incubated for 4 hrs by Nano-Glo HiBiT assay; type: cell-based
[15] = biological target: T1, Serine/threonine-protein kinase ULK1 (Homo sapiens) (UniProt O75385); test: Induction of ULK1 degradation in human MOLT-4 cells incubated for 6 hrs by MS based proteomics analysis; type: cell-based
T1 sequence (whole entry): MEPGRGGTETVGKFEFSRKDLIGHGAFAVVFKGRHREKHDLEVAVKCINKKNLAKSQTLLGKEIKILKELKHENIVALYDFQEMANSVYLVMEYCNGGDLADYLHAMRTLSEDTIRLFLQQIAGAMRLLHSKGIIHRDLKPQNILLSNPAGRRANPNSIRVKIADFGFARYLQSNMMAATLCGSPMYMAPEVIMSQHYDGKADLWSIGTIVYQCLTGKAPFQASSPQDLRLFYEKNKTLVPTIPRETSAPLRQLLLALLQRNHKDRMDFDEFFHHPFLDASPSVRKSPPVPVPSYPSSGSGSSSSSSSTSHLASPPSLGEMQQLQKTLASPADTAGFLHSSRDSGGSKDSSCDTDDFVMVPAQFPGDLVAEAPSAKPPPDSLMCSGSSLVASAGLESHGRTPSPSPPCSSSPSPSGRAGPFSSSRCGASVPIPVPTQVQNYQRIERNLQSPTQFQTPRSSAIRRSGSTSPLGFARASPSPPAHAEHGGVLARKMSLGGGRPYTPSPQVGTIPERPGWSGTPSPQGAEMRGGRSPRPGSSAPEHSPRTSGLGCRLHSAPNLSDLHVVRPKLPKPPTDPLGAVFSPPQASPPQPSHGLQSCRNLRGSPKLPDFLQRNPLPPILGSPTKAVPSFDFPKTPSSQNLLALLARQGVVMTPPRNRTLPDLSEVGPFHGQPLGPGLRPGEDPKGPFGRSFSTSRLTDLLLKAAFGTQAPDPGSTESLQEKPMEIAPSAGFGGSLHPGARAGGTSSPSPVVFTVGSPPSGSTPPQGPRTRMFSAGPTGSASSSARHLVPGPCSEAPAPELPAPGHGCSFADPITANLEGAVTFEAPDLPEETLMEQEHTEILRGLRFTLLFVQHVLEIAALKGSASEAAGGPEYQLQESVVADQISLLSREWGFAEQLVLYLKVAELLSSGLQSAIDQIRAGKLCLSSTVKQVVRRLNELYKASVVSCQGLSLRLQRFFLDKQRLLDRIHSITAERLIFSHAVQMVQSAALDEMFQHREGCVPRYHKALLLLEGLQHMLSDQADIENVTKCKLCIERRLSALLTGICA

[16] = biological target: Ribosomal protein S6 kinase alpha-1 (Homo sapiens) (UniProt Q15418); test: Induction of RSK1 degradation in human MOLT-4 cells incubated for 6 hrs by MS based proteomics analysis; type: cell-based
[17] = biological target: Tyrosine-protein kinase Fer (Homo sapiens) (UniProt P16591); test: Induction of FER degradation in human MOLT-4 cells incubated for 6 hrs by MS based proteomics analysis; type: cell-based
[18] = biological target: T2, Aurora kinase A (Homo sapiens) (UniProt O14965); test: Induction of AURKA degradation in human MOLT-4 cells incubated for 6 hrs by MS based proteomics analysis; type: cell-based
T2 sequence (whole entry): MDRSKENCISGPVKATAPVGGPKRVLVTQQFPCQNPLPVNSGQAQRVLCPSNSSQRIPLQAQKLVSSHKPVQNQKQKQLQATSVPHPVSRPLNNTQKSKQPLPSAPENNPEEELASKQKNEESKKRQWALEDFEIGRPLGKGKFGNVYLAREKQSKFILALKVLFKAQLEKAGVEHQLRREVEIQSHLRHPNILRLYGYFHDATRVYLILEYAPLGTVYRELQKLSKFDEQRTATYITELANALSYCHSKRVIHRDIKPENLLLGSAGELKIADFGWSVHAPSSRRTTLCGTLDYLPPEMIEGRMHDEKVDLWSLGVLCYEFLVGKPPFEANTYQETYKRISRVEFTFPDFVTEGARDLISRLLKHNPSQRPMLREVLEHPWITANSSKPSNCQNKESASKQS

[19] = biological target: Protein-tyrosine kinase 2-beta (Homo sapiens) (UniProt Q14289); test: Induction of PTK2B degradation in human MOLT-4 cells incubated for 6 hrs by MS based proteomics analysis; type: cell-based

Sequence of ALK tyrosine kinase receptor (Q9UM73 whole entry, the tested form may be a part): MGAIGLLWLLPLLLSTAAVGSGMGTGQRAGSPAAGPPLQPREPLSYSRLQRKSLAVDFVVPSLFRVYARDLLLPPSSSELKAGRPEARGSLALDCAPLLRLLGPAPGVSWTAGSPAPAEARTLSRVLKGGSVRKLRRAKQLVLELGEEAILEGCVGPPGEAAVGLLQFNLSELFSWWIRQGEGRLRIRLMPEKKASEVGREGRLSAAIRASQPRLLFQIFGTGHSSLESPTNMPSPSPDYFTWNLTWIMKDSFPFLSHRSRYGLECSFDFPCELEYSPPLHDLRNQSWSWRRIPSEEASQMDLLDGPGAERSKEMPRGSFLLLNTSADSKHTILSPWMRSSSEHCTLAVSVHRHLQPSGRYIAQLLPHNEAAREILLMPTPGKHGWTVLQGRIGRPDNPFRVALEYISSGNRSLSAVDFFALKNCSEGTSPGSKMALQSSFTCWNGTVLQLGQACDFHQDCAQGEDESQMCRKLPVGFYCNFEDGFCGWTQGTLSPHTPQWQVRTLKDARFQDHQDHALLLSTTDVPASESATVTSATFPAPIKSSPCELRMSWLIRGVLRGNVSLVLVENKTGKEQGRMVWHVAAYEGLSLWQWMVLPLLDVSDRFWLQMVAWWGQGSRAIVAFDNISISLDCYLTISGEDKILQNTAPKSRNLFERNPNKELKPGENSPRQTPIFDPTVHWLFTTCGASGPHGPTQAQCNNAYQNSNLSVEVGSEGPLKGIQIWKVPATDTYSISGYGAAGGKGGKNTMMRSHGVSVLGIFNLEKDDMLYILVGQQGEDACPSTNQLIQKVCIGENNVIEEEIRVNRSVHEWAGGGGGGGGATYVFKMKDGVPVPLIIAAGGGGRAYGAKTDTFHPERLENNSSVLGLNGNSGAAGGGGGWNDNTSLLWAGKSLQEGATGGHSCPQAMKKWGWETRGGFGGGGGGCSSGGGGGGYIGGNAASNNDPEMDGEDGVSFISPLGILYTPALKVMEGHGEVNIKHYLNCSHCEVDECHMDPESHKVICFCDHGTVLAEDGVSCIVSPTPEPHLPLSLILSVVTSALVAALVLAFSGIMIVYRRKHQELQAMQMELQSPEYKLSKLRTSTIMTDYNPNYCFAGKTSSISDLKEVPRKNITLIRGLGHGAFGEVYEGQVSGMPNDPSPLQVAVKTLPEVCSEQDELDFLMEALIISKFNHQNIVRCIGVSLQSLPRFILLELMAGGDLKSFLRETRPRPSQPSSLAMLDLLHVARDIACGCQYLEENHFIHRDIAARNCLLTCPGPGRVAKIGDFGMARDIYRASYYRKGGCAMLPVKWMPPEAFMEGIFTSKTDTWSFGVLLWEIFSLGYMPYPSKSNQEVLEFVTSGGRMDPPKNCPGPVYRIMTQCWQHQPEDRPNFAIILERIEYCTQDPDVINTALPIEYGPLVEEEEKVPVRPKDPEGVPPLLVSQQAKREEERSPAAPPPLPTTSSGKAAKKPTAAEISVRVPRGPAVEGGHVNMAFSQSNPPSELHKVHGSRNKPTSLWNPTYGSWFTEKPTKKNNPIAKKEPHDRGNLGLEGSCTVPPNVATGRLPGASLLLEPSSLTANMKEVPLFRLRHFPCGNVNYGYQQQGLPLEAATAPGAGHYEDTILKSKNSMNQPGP
Sequence of Protein cereblon/ALK tyrosine kinase receptor/Echinoderm microtubule-associated protein-like 4 (Homo sapiens, UniProt Q9UM73+Q9HC35+Q96SW2) (Q96SW2 whole entry, stated change not applied, the tested form may be a part): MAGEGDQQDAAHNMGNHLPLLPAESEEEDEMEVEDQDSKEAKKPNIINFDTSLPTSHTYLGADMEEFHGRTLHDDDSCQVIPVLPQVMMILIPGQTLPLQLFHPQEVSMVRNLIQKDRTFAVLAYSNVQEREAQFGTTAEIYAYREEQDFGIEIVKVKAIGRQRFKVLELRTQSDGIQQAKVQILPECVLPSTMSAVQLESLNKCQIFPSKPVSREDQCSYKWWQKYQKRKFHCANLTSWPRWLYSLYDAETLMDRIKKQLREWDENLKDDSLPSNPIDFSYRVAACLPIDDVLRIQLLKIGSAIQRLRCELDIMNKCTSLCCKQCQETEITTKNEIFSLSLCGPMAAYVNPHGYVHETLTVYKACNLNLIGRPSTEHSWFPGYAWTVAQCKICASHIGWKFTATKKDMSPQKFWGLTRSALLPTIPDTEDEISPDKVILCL
Sequence of Protein cereblon/ALK tyrosine kinase receptor/Echinoderm microtubule-associated protein-like 4 (Homo sapiens, UniProt Q9UM73+Q9HC35+Q96SW2) (Q9HC35 whole entry, stated change not applied, the tested form may be a part): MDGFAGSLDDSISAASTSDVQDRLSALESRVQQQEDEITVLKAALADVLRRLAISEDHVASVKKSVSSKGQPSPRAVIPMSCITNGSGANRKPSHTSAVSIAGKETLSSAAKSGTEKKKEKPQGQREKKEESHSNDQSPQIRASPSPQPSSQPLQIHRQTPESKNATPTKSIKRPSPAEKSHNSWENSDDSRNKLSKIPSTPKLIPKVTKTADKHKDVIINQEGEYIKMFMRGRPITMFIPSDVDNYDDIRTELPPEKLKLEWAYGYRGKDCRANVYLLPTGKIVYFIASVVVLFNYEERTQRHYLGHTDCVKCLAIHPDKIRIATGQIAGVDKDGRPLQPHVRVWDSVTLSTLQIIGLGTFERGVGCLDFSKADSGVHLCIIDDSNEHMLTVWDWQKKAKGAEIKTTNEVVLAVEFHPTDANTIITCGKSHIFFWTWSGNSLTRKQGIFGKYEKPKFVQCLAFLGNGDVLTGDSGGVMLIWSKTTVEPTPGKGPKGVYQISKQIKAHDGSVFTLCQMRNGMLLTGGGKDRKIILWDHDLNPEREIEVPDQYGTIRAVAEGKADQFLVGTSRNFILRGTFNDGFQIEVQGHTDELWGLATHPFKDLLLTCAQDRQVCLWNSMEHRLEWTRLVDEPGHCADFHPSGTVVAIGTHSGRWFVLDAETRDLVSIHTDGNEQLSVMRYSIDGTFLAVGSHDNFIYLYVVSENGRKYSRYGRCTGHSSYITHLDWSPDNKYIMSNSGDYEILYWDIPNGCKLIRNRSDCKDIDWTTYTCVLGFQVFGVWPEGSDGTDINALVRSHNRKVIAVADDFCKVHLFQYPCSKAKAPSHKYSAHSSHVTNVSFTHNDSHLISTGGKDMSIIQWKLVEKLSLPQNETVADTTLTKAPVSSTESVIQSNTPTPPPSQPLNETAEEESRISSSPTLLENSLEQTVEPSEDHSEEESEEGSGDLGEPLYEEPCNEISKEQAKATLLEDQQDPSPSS
Sequence of Protein cereblon/ALK tyrosine kinase receptor/Echinoderm microtubule-associated protein-like 4 (Homo sapiens, UniProt Q9UM73+Q9HC35+Q96SW2) (Q9UM73 19-1620 limits assumed, stated change not applied): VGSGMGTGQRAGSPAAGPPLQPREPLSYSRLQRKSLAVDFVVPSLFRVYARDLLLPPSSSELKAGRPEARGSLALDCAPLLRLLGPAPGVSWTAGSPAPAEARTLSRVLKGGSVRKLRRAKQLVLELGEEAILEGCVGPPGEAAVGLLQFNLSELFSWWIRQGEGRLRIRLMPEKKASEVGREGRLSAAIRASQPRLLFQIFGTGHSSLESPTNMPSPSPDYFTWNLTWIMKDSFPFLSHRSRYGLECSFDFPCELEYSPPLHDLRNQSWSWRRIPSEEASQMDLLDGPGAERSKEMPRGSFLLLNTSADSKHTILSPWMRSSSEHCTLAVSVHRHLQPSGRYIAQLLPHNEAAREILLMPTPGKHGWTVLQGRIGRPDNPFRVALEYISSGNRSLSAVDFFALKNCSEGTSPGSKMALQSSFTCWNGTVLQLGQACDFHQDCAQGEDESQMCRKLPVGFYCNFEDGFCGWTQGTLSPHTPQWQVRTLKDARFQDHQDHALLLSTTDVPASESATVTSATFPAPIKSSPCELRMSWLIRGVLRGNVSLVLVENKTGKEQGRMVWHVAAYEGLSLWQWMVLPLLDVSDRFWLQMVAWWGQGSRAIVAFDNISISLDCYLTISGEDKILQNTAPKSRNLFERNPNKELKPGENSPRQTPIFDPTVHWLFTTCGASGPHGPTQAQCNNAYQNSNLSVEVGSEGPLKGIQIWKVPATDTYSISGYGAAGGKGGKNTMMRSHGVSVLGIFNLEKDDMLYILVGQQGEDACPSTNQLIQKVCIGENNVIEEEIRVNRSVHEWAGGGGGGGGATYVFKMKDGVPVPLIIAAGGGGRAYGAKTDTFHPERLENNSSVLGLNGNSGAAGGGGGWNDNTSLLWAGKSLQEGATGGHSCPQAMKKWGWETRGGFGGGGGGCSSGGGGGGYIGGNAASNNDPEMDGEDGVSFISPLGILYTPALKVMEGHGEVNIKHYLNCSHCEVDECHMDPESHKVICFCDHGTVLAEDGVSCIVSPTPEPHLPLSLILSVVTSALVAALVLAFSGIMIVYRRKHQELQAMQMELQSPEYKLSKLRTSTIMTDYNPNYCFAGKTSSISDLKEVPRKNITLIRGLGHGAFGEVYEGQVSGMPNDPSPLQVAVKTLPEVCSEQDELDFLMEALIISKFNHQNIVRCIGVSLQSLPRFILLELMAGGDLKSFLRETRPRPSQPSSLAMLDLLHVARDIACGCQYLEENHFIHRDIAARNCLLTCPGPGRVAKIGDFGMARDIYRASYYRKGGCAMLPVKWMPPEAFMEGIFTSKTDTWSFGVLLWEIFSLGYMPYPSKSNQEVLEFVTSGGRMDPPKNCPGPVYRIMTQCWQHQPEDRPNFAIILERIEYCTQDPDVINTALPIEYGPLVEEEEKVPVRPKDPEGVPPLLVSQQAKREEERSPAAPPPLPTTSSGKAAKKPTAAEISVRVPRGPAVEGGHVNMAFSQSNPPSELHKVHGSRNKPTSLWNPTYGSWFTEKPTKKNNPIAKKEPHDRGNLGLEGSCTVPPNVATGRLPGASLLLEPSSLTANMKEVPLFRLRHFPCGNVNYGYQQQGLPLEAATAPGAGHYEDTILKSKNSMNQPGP

SMILES: Cc1cc(Nc2ncc(Cl)c(Nc3ccccc3S(=O)(=O)C(C)C)n2)c(OC(C)C)cc1C1CCN(CCOCCOCCNC(=O)CNc2cccc3c2C(=O)N(C2CCC(=O)NC2=O)C3=O)CC1 (configuration not stated)
Activity [1]: < 50%
IC50 [2]: 971 nM
DC50 [3]: 289 nM

microsomal CLint at 1 µM [5]: 39 µL/min/mg
F [6]: 0.2%
solubility thermodynamic at 24 h [7]: 686 µM (≈ 567 µg/mL)
SMILES: COc1cc(CCNCCCCCC#Cc2cccc3c2CN(C2CCC(=O)NC2=O)C3=O)c(C)cc1Nc1ncc(Cl)c(Nc2ccccc2S(=O)(=O)C(C)C)n1 (configuration not stated)
Activity (Erythrocyte [4]): Toxic
Activity (Erythrocyte [8]): Toxic

GI50 (BaF3 [9]): 12.6 nM
GI50 (BaF3 [10]): 79.4 nM
GI50 (BaF3 [11]): 398 nM
GI50 (BaF3 [12]): 501 nM
GI50 (BaF3 [13]): 79.4 nM
SMILES: CCc1cc2c(cc1N1CCC(N3CCOCC3)CC1)C(C)(C)c1[nH]c3cc(C#N)ccc3c1C2=O [ALECTINIB]

microsomal CLint at 1 µM [5]: 5.4 µL/min/mg
SMILES: COc1cc(C2CCN(CCCCCC#Cc3cccc4c3CN(C3CCC(=O)NC3=O)C4=O)CC2)c(C)cc1Nc1ncc(Cl)c(Nc2ccccc2S(=O)(=O)C(C)C)n1 (configuration not stated)
Activity (Erythrocyte [4]): Toxic
Activity (Erythrocyte [8]): Toxic

GI50 (BaF3 [9]): 1000 nM
GI50 (BaF3 [10]): 2000 nM
GI50 (BaF3 [11]): 2000 nM
GI50 (BaF3 [12]): 2000 nM
GI50 (BaF3 [13]): 2000 nM
SMILES: C[C@@H](Oc1cc(-c2cnn(C3CCNCC3)c2)cnc1N)c1c(Cl)ccc(F)c1Cl [CRIZOTINIB]

SMILES: COc1cc(C2CCN(CCCC#Cc3cccc4c3CN(C3CCC(=O)NC3=O)C4=O)CC2)c(C)cc1Nc1ncc(Cl)c(Nc2ccccc2S(=O)(=O)C(C)C)n1 (configuration not stated)
Activity (Erythrocyte [4]): Non-Toxic
microsomal CLint at 1 µM [5]: 10.5 µL/min/mg
DC50 [14]: 43 nM
Activity [15]: Active
Activity [16]: Active
Activity [17]: Active
Activity [18]: Active
Activity [19]: Active
F [6]: 9%
IC50 [2]: 542 nM
DC50 [3]: 6.6 nM
Activity (Erythrocyte [8]): Non-Toxic

microsomal CLint at 1 µM [5]: 14.8 µL/min/mg
SMILES: COc1cc(C2CCN(CC#Cc3ccc4c(c3)CN(C3CCC(=O)NC3=O)C4=O)CC2)c(C)cc1Nc1ncc(Cl)c(Nc2ccccc2S(=O)(=O)C(C)C)n1 (configuration not stated)

microsomal CLint at 1 µM [5]: 59 µL/min/mg
SMILES: COc1cc(CCNCCCCCC#Cc2cccc3c2C(=O)N(C2CCC(=O)NC2=O)C3=O)c(C)cc1Nc1ncc(Cl)c(Nc2ccccc2S(=O)(=O)C(C)C)n1 (configuration not stated)
Activity (Erythrocyte [4]): Toxic
Activity (Erythrocyte [8]): Toxic
